Assay outcomes as filed in PubChem BioAssay.
UHRF1 binding: UHRF1 methyl-DNA binding inhibition. UHRF1 binding to methylated oligo, TR-FRET. inhibition, % at 4.4 µM. 0.75% of 370,000 active. AID 687016; in the data active = inhibition above about 21%;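 note: UHRF1 SRA domain binding a hemimethylated CpG hairpin DNA probe; 0% = median of test compound wells and 100% = reference inhibitor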
Arrestin-AP2 inh: blocks beta-arrestin peptide binding to AP2 adaptin; FITC-arrestin peptide / GST-AP2 beads, flow cytometry; AP2 beta2 appendage carries R879A mutation; inhibition, % at 10 µM; 0.31% of 340,000 active; AID 504490;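 active = inhibition above a set limit, near 3 SD of compounds lacking own fluorescence, cut at about 54% in these data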;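 note: plate controls were DMSO wells for no effect and 5 µM unlabelled arrestin peptide for full effect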
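System: GST-AP2 R879A glutathione beads; medium: PBS, Tween 20 0.05%, BSA 0.1%; reagent: fluorescein-tagged arrestin peptide at 50 nM final; schedule: pre-incubation 12 min, peptide binding 1 h, room temperature; detection: flow cytometry, FL1 (488/535 nm); read-out: inhibition as reduced fluorescein signal on beads, percent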
B2AR ag: agonists of human beta-2 adrenergic receptor inducing internalization. P07550. response, % (no concentration beside the values). AID 504454. 0.43% of 340,000 active. Am2.2-beta2AR cells, FAP receptor internalization, flow cytometry;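 active = response above a set limit, near 3 SD of response in nonfluorescent compounds, cut at about 42% in these data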
ABHD5 PLIN5 PPI: ABHD5-PLIN5 protein interaction inhibition. 0.78% of 360,000 active. AID 602281. inhibition, % at 4 µM. Split G. princeps luciferase complementation, luminescence, 4 h. Q00G26+Q8WTS1;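 active = inhibition above the mean inhibition across every tested compound plus 3 SD, cut at about 22% in these data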;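 note: 0% = DMSO only wells and the 100% control is not disclosed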
Rin1-Abl PPI inh: human Rin1-Abl interaction inhibition | AID 588664 | inhibition, % at 7.35 µM | P00519+Q13671 | 0.4% of 360,000 active | TR-FRET Rin1/Abl binding, biochemical; in the data active = inhibition above about 5%, passing the limit was not always enough
MBD2 inh: inhibitors of human MBD2 binding to methylated oligonucleotide; TR-FRET; Q9UBB5; 0.31% of 370,000 active; AID 686964; inhibition, % at 4.4 µM; in the data active = inhibition above about 13%
Target sequence (Q9UBB5 whole entry, looked up): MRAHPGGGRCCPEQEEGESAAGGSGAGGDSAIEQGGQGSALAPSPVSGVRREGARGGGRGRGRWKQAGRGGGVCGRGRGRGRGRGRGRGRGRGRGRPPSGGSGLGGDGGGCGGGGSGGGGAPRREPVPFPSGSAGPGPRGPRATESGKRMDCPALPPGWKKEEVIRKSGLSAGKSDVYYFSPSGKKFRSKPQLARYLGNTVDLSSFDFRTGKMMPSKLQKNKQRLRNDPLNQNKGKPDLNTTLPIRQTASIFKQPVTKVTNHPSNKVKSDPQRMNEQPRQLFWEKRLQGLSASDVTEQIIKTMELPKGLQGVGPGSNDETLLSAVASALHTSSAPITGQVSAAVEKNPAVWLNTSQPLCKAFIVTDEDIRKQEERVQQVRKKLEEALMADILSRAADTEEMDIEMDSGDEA
Rin1 Abl conf: Rin1-Abl interaction inhibition confirmation. shares compounds with Rin1-Abl PPI inh. TR-FRET Rin1-Abl binding, purified proteins. inhibition, % at 7.35 µM. 49% of 1,300 active. AID 602124
GFP quench-1: GFP fluorescence interference artifact | shares compounds with Rin1-Abl PPI inh | inhibitors/quenchers counterscreen | inhibition, % at 6.75 µM | 8.5% of 1,300 active;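 note: ABL1-eGFP fusion protein alone without its partner RIN1-SBP; 0% = protein with vehicle and 100% = wells lacking protein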
GFP quench DR: quenches GFP in dose response, Rin1-Abl counter-screen; GFP fluorescence interference/quenching counterscreen; 230 tested, under 10 active; shares compounds with Rin1-Abl PPI inh; AID 602182; IC50, µM; call rule not given here;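 note: ABL1-eGFP fusion protein alone without its RIN1 binding partner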
GFP quench-2: counter-screen for Rin1-Abl interaction inhibitors: GFP fluorescence quenching. shares compounds with Rin1-Abl PPI inh. GFP fluorescence quenching counterscreen, biochemical. 25 tested, under 10 active. IC50, µM; call rule not given here
Numbers without * were called inactive. An excerpt weighted towards active compounds, which were near 2.5% of everything screened. Cut-off read from the data, not from the text of the source, unless noted: active = inhibition above about 6.5%; inactive = the rest.

Screening COc1ccc(NC(=O)Nc2cc(C)ccn2)cc1 returned UHRF1 binding 1.0, Arrestin-AP2 inh 0.3, B2AR ag -4.4, ABHD5 PLIN5 PPI -0.6, Rin1-Abl PPI inh -3.5 and MBD2 inh 2.3.
`Cc1nc2sc(C(=O)NC3CC3)c(N)c2c(C)c1Cl` gave UHRF1 binding -5.4 and MBD2 inh -2.9.
`CCCCSCc1[nH]c(=O)[nH]c1C(=O)CCCCC(=O)OCC` gave UHRF1 binding 1.4, Arrestin-AP2 inh 14.8, B2AR ag 7.9, ABHD5 PLIN5 PPI 1.9, Rin1-Abl PPI inh 47.7*, MBD2 inh 0.3, Rin1 Abl conf 46.4*, GFP quench-1 -1.3 and GFP quench DR >67.5.
O=c1oc(-c2cccs2)nc2sc3c(c12)CCC3 was read as UHRF1 binding -4.4, Arrestin-AP2 inh 22.5, B2AR ag 0.9, ABHD5 PLIN5 PPI -3.2, Rin1-Abl PPI inh 0.0 and MBD2 inh 1.1.
`CC(C)CNC1=CC(=O)CC(c2ccco2)C1` (stereo not drawn) gave UHRF1 binding -0.2, Arrestin-AP2 inh 9.9, B2AR ag 1.3, ABHD5 PLIN5 PPI 2.3, Rin1-Abl PPI inh 5.9*, MBD2 inh -0.1, Rin1 Abl conf -0.1 and GFP quench-1 3.8.
`O=C1CC(C(=O)Nc2ccccc2)C2(CCCC2)O1` (stereo not drawn) gave UHRF1 binding -0.5, Arrestin-AP2 inh 1.8, B2AR ag -2.8, ABHD5 PLIN5 PPI -4.2, Rin1-Abl PPI inh 7.7*, MBD2 inh 1.8, Rin1 Abl conf -1.6 and GFP quench-1 -0.8.
`COc1ccc(CCNC(=O)CSc2nc3[nH]ncc3c(=O)n2-c2ccccc2Br)cc1OC` gave UHRF1 binding -3.3, Arrestin-AP2 inh 0.1, B2AR ag -0.1, ABHD5 PLIN5 PPI -1.4, Rin1-Abl PPI inh 8.2*, MBD2 inh 1.4, Rin1 Abl conf 8.6* and GFP quench-1 -3.6.
For CN1CCN(c2ccc(CNC(=O)C3Cc4c(-c5ccccc5)ccnc4O3)cc2)CC1 (stereo not drawn) the results were UHRF1 binding -0.2, ABHD5 PLIN5 PPI 5.3, Rin1-Abl PPI inh 8.1*, MBD2 inh -0.7, Rin1 Abl conf 4.9 and GFP quench-1 -1.4.
CC1(C)Cc2nc3sc4c(=O)[nH]cnc4c3cc2CS1 was read as UHRF1 binding 0.1, Arrestin-AP2 inh -1.8, B2AR ag -2.8, ABHD5 PLIN5 PPI -0.2, Rin1-Abl PPI inh 44.8*, MBD2 inh -3.1, Rin1 Abl conf 40.9*, GFP quench-1 0.4 and GFP quench DR >67.6.
CC(=O)c1cccc(N(CC(=O)NC2CCCC2)C(=O)c2ccc(C)s2)c1 was read as UHRF1 binding -1.8, Arrestin-AP2 inh 11.6, B2AR ag 4.3, ABHD5 PLIN5 PPI -3.1, Rin1-Abl PPI inh 7.5*, MBD2 inh 0.8, Rin1 Abl conf -1.0 and GFP quench-1 -1.0.
Cc1ccc(-n2c(SCC(=O)NCc3ccco3)nnc2-c2cccnc2)c(C)c1 was read as UHRF1 binding 0.5, Arrestin-AP2 inh 1.9, B2AR ag 0.5, ABHD5 PLIN5 PPI 7.2, Rin1-Abl PPI inh 11.6*, MBD2 inh -0.1, Rin1 Abl conf 9.7* and GFP quench-1 -0.6.
Screening O=C(Cc1ccc(NC(=O)C2CCN(C(=O)C3CCCC3)CC2)cc1)Nc1ccc(C(=O)N2CCOCC2)cc1 returned UHRF1 binding -0.2, Arrestin-AP2 inh -14.8, B2AR ag -1.5, ABHD5 PLIN5 PPI 1.9, Rin1-Abl PPI inh 66.6*, MBD2 inh -0.4, Rin1 Abl conf 70.0*, GFP quench-1 -0.6, GFP quench DR >67.5 and GFP quench-2 >67.5.
`CCN(CC)c1ccc(N=Cc2ccc(N(CC)CC)cc2O)cc1` gave UHRF1 binding -2.1, Arrestin-AP2 inh 15.7, B2AR ag -97.6, ABHD5 PLIN5 PPI 10.3, Rin1-Abl PPI inh 11.2*, MBD2 inh -6.9, Rin1 Abl conf 0.2 and GFP quench-1 -1.9.
